The results in this text go back to ChEMBL document CHEMBL4351001, “2-Aminoimidazole-based antagonists of the 5-HT6 receptor - A new concept in aminergic GPCR ligand design” (Eur J Med Chem, 2019).

In series [1] the target is T1, 5-hydroxytryptamine receptor 1A (Homo sapiens, UniProt P08908).
T1 sequence (P08908 whole entry): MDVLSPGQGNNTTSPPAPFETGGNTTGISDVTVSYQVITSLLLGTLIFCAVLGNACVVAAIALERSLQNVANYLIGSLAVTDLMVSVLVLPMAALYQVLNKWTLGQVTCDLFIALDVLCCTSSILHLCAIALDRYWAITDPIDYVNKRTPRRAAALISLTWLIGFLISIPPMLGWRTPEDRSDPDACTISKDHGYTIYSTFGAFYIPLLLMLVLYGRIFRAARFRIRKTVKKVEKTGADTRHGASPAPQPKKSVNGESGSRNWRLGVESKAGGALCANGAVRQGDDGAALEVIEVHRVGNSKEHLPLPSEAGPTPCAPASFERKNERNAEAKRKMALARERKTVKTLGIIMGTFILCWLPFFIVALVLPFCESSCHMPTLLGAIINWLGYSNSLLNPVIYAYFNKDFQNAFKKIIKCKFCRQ
The experiment in a line: Displacement of [3H]-8-OH-DPAT from human 5HT1A receptor expressed in HEK293 cells incubated for 1 hr by liquid scintillation counter method. In kind it is cell-based. The note with it: read-out: Ki. In a few lines:
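HEK293 cells stably expressing human 5-HT1AR; membranes in 50 mM Tris–HCl, 0.1 mM EDTA, 4 mM MgCl2, 10 μM pargyline, 0.1% ascorbate; incubated 1 h at room temperature, then filtered. Nonspecific binding defined with 10 μM 5-HT.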
A general note: Displacement assays read how much labelled ligand stays bound in the presence of the test substance.

Series [2] has as its target 5-hydroxytryptamine receptor 2A (Homo sapiens, UniProt P28223). The experiment in a line: Displacement of [3H]ketanserin from human 5HT2A receptor expressed in CHOK1 cells incubated for 1 hr by liquid scintillation counter method. In kind it is cell-based. The note with it: read-out: Ki.
Series [3] has as its target D(2) dopamine receptor (Homo sapiens, UniProt P14416). The experiment in a line: Displacement of [3H]-methylspiperone from human D2 long receptor expressed in HEK293 cells measured after 1 hr by liquid scintillation counter method. Format: cell-based. Put shortly: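 HEK293 membranes stably expressing human D2L receptor, incubated 1 h at 37°C, then filtered and retained radioactivity counted; (+)-butaclamol 1 μM defines nonspecific binding. Tested in triplicate at 7–8 concentrations (10⁻¹¹–10⁻⁴ M); Ki via Cheng-Prusoff, averaged over at least two independent experiments.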

Series [4] concerns the target T2, 5-hydroxytryptamine receptor 6 (Homo sapiens, UniProt P50406). The experiment in a line: Displacement of [3H]LSD from human 5HT6 receptor expressed in HEK293 cells measured after 1 hr by liquid scintillation counter method. In kind it is cell-based.
In series [5] the target is 5-hydroxytryptamine receptor 7 (Homo sapiens, UniProt P34969). The experiment in a line: Displacement of [3H]-5-CT from human 5HT7 receptor expressed in HEK293 cells measured after 1 hr by liquid scintillation counter method. The following applies: read-out: Ki. In kind it is cell-based.
Series [6] concerns HepG2. The experiment in a line: Cytotoxicity against human HepG2 cells assessed as reduction in cell viability measured after 24 hrs by Prestoblue assay. Format: cell-based. The following applies: HepG2, 24 h. In a few lines: (§1)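 HepG2 cells seeded at 2x10^4 per well in DMEM with 10% FBS, grown 24 h (37°C, 5% CO2), then exposed 24 h to 1, 10, 50 and 100 μM compound. Viability read with PrestoBlue (fluorescence); membrane damage by ToxiLight (luminescence).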

Series [7] has as its system HepG2. The experiment in a line: Cytotoxicity against human HepG2 cells assessed as cell membrane damage measured after 24 hrs by Toxilight assay. In kind it is cell-based. The note with it: HepG2, 24 h. In a few lines: as §1
The target in series [8] is Cytochrome P450 3A4 (Homo sapiens, UniProt P08684). The experiment in a line: Inhibition of human recombinant CYP3A4 expressed in Escherichia coli at […] using luciferin PFBE as substrate preincubated for 5 mins followed by NADPH addition measured after 30 mins by P450-Glo luminescence assay. Format: ADME. The note with it: recombinant enzyme, 0.5 h.
For series [9], the target named is T2, 5-hydroxytryptamine receptor 6. The experiment in a line: Antagonist activity at human 5HT6 receptor expressed in HEK293 cells assessed as inhibition of 5-CT induced cAMP production measured after 30 mins by TR-FRET assay. In kind it is functional, cell-based. (In general: cAMP levels reflect the balance of adenylyl cyclase and phosphodiesterase activity.)

Series [10] concerns the target Histamine H1 receptor (Homo sapiens) (UniProt P35367). The experiment in a line: Agonist activity at human recombinant H1 histamine receptor at 10^-5 M relative to control.
Series [11] has the same target. The experiment in a line: Antagonist activity at human recombinant H1 histamine receptor at 10^-5 M relative to control. Details: scale not given: the % may be the effect or the level left.
The target of series [12] is T3, 5-hydroxytryptamine receptor 2C (Homo sapiens) (UniProt P28335).
T3 sequence (whole entry): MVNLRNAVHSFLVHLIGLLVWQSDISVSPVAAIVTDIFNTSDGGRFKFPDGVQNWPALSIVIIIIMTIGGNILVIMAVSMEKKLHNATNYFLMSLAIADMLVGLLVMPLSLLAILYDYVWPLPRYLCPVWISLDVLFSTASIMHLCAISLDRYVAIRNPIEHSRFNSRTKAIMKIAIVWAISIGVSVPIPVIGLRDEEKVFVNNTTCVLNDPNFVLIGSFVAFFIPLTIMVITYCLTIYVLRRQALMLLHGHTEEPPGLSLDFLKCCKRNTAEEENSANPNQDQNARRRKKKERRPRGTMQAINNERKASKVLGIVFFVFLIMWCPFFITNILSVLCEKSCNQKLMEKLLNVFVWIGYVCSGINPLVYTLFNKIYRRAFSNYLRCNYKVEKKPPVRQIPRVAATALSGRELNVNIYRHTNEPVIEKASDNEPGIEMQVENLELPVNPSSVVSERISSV
The experiment in a line: Displacement of [3H]mesulergine from human recombinant 5HT2C serotonin receptor at 10^-6M incubated for 120 mins by scintillation counter method relative to control.

For series [13], the target named is T3, 5-hydroxytryptamine receptor 2C (Homo sapiens). The experiment in a line: Antagonist activity at human 5HT2C serotonin receptor at 10^-5 M relative to control. More on the design: scale not given: the % may be the effect or the level left.
Series [14] addresses hERG (KCNH2) (Homo sapiens, UniProt Q12809). The experiment in a line: Displacement of [3H] dofetilide from human recombinant ERG at 10^-6 M measured after 60 mins by scintillation counting method relative to control. The note with it: probe [3H]dofetilide.
Series [15] concerns the target 5-hydroxytryptamine receptor 2B (Homo sapiens) (UniProt P41595). The experiment in a line: Antagonist activity at human recombinant 5HT2B receptor expressed in CHOK1 cells at 10^-6 M measured after 30 mins by HTRF assay relative to control. In kind it is cell-based. Details: scale not given: the % may be the effect or the level left.
A short description of series [16]: Solubility of compound in water. Format: physicochemical. The note with it: water; read-out: solubility.
Series [17] can be described thus: Acute oral toxicity in Wistar rat by OECD up and down test guideline method. The note with it: in vivo. In a few lines: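 Female rats given a single oral dose under OECD Test Guideline No. 425 (Acute Oral Toxicity, Up-and-Down Procedure); acute toxicity class assigned.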
For series [18], the system named is Rattus norvegicus. The experiment in a line: Reversal of scopolamine induced cognitive impairment impairment in Sprague-Dawley rat at 1 mg/kg, po pre treated for 2 hrs followed by scopolamine addition further treated for 30 mins and measured after 1 hr by novel object recognition test. Format: functional, organism-based. In a few lines:
(§2)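 Male Sprague–Dawley rats (~250 g); open-field habituation 5 min 24 h before test. Compounds p.o. 120 min and scopolamine 1.25 mg/kg i.p. 30 min before 3-min familiarization trial; 3-min recognition trial 1 h later. Exploration video-tracked; discrimination index computed; one-way ANOVA with Newman–Keuls; n = 9–10 per group; mean ± SEM.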

In series [19] the test system is Rattus norvegicus. The experiment in a line: Reversal of scopolamine induced cognitive impairment in Sprague-Dawley rat assessed increase in discrimination index at 0.3 mg/kg, po cotreated with 0.3 mg/kg of donepezil pre treated for 2 hrs followed by scopolamine addition further treated for 30 mins and measured after 1 hr by novel object recognition test. Format: functional, organism-based. In a few lines:
as §2

Series [20] in a line: in vitro. The following applies: rat, microsomes.
The nature of series [21]: in vitro. The note with it: rat, microsomes. This is another data set of the same source.

Structures are written as SMILES. Activity calls are given as the source filed them. The rule behind the calls is not given here.

Sequence of Histamine H1 receptor (Homo sapiens) (P35367 whole entry): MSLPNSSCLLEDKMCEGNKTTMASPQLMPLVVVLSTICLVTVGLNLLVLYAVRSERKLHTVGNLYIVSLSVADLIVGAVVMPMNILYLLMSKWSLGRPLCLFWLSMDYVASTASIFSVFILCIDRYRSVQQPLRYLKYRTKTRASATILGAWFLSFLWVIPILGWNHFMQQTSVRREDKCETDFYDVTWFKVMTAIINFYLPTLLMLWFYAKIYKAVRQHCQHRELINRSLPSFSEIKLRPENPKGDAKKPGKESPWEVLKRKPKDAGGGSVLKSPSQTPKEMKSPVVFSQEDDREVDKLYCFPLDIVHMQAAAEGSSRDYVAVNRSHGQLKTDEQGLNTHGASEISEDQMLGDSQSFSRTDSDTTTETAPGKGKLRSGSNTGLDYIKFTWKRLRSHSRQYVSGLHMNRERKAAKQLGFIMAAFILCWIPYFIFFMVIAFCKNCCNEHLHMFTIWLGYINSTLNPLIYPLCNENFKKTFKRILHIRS
T2 sequence (P50406 whole entry): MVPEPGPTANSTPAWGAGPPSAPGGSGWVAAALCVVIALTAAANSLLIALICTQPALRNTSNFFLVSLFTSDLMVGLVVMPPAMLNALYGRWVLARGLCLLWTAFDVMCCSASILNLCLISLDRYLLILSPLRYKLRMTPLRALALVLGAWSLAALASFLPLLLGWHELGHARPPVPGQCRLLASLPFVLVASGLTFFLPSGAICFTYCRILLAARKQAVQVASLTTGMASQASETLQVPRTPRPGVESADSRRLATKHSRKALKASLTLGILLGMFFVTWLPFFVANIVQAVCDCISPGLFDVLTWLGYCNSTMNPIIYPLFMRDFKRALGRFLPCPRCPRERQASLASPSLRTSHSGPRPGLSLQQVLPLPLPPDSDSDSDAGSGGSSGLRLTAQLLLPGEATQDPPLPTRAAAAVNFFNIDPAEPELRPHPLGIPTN
Sequence of 5-hydroxytryptamine receptor 7 (P34969 whole entry): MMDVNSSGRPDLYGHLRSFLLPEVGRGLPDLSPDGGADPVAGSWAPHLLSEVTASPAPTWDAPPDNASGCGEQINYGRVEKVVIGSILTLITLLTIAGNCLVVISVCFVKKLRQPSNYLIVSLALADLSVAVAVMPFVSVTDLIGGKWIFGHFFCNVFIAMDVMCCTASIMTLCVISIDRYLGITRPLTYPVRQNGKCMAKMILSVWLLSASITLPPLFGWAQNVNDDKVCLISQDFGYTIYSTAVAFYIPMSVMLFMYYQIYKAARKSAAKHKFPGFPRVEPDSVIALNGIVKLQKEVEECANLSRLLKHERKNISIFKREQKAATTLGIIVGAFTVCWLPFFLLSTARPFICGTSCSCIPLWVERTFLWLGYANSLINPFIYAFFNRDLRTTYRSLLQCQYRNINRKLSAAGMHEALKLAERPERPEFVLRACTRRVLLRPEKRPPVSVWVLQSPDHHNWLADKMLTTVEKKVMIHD
Sequence of 5-hydroxytryptamine receptor 2A (P28223 whole entry): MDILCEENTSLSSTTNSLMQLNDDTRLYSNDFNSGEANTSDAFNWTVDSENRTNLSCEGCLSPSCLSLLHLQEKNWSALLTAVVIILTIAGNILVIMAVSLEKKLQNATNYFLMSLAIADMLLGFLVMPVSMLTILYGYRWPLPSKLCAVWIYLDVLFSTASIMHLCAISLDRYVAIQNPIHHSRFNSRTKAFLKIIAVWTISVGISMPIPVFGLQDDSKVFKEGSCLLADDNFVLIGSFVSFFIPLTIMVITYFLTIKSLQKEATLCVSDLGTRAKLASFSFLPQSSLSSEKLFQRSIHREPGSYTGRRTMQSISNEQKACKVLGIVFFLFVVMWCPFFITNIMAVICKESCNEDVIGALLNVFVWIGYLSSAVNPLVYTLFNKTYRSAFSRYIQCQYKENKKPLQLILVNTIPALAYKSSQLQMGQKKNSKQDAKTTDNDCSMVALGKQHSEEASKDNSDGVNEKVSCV
Sequence of D(2) dopamine receptor (P14416 whole entry): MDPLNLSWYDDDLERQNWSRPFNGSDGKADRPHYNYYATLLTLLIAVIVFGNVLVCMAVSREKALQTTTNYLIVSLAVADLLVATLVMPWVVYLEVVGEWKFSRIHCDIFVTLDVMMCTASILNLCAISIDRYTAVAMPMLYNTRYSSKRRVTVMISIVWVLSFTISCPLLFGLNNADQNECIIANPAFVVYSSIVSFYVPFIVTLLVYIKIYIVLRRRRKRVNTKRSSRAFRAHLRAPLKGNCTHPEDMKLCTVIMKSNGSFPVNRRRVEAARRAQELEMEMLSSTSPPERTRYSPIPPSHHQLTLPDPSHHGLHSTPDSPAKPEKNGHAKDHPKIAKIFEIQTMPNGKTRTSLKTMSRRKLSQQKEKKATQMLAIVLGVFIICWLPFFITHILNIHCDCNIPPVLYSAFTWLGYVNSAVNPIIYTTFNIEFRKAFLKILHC
Sequence of Cytochrome P450 3A4 (P08684 whole entry): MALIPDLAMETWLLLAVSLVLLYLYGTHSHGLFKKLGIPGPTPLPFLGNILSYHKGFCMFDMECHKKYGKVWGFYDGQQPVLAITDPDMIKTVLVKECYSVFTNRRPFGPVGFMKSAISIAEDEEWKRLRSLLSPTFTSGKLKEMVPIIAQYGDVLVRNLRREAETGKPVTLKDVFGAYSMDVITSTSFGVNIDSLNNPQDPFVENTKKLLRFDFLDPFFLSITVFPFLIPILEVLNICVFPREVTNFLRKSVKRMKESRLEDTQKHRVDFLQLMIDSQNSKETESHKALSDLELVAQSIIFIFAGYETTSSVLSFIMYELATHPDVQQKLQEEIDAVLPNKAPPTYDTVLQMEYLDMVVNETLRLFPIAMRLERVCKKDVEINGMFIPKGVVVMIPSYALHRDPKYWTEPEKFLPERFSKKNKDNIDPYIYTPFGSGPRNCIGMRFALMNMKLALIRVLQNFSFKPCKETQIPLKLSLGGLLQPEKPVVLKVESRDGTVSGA
Sequence of hERG (KCNH2) (Q12809 whole entry): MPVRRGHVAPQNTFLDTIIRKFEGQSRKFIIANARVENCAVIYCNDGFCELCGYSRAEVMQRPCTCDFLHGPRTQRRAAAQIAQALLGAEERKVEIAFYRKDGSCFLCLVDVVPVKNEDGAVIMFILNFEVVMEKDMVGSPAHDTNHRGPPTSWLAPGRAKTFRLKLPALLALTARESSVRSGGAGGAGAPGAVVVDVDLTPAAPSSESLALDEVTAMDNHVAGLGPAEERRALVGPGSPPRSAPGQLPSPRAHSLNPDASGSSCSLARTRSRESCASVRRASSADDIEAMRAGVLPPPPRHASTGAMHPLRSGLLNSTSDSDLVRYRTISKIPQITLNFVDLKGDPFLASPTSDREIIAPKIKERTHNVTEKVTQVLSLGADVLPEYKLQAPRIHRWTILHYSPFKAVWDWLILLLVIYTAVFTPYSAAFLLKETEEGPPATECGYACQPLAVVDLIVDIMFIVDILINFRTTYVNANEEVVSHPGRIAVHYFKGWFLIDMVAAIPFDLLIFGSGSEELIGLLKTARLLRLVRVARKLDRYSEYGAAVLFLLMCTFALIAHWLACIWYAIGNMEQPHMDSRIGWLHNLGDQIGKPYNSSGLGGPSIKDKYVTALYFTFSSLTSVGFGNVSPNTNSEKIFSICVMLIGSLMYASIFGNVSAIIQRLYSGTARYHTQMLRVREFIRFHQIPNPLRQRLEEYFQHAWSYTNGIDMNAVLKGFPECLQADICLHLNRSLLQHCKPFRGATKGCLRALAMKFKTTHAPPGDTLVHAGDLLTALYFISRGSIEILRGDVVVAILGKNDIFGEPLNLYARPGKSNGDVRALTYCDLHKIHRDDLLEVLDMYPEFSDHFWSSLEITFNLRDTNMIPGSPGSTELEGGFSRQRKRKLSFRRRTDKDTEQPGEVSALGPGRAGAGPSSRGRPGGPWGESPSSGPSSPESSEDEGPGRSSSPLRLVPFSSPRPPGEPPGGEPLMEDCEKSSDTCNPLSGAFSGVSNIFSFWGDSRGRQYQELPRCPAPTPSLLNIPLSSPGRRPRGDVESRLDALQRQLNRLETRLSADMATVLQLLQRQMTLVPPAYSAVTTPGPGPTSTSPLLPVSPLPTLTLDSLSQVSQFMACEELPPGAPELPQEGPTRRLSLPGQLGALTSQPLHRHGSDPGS
Sequence of 5-hydroxytryptamine receptor 2B (Homo sapiens) (P41595 whole entry): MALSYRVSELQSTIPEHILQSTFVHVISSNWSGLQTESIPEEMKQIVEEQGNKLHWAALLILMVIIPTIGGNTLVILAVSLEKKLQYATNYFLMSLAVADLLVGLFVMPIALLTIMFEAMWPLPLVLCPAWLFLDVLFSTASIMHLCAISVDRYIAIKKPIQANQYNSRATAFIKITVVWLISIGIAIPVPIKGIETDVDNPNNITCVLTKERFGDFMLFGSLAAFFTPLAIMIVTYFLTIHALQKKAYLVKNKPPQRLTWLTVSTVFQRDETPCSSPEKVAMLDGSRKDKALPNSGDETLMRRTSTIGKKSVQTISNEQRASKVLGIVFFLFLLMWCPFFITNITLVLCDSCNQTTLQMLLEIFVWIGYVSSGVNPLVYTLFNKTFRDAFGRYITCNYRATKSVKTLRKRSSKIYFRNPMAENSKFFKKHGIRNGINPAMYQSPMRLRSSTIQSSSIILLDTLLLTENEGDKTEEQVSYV

In general, Ki refers to a measure of affinity in units of concentration, obtained from inhibition or displacement. Broadly, the IC50 is the concentration that gives 50% inhibition. Broadly, the Kb is the affinity of an antagonist, worked out from how it opposes an agonist. By inhibition is commonly meant how much of the control response was suppressed. In general, solubility refers to the concentration that dissolves in the medium under given conditions. What is called LD50 is the dose at which mortality reaches 50%. For orientation: microsomal CLint means a measure of how fast metabolising enzymes remove a compound, apart from limits set by blood flow. By half-life is commonly meant how long it takes for the measured level to halve. Take `Cc1nc(N)[nH]c1-c1cn(S(=O)(=O)c2cccc3ccccc23)c2ccccc12.Cl`: the Ki in [1] is over 10000 nM; in series [2], 490 nM; in series [3], 1170 nM; in [4] it was 8 nM; in series [5], 2510 nM. Further, the IC50 worked out at 15700 nM in series [6] and 18400 nM in [7]. The INH entry in series [8] is “Active”. Also, the Kb in [9] stood at 4.8 nM. For the same compound, the Activity is -1.3% in series [10], 25.7% in series [11], 50.3% in series [13] and -2.8% in series [15]. Further, the inhibition in series [12] turned out to be 52.7%. The inhibition at 1 h, 1 µM in series [14] is 25.7%. Besides, the solubility in [16] lay in the range of 1000 to 10000 µg/mL. In series [17], this compound came in with an LD50 of over 2000 mg/kg. Further, the result in series [18] and in series [19] was Active. In [20], this compound returned an intrinsic clearance (microsomal CLint) of 60.3 µL/min/mg. This compound displayed a half-life in series [21] of 23 min.
